Results on two compounds are retold here after publication PMC11060919 (International journal of antimicrobial agents, 2024).

One data set has as its system rat. To be noted: translational rat model; increased nephrotoxic effect; cited from earlier work.
The subject of data set [1] is male Sprague-Dawley rats. Kind of data set: Iohexol-measured GFR. Format: in vivo, Sprague-Dawley rat. To be noted: Baseline (day 0, before vancomycin); dose-matched bolus group versus humanized infusion group as referent; marginal difference, mixed effects model.
The subject of data set [2] is male Sprague-Dawley rats. Kind of data set: Urinary clusterin, kidney injury biomarker, 24-hour urine. Format: in vivo, Sprague-Dawley rat. To be noted: dose-matched bolus versus humanized infusion as referent. An outline of the steps: (§1)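 Male Sprague-Dawley rats were housed in metabolic cages, with 24-h urine collected from baseline (day 0) through day 2. On day 1 the glycopeptide was given IV either as 30.8 mg in 6.0 mL saline by variable-rate infusion over 24 hours (n=11), or as 15.4 mg boluses over 2 minutes every 12 hours ×2 plus volume-matching saline infusion (n=8). Analysis: mixed-effects model, day 0 referent, Bonferroni-corrected group-by-day tests.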

Data set [3] relates to male Sprague-Dawley rats. Kind of data set: Urinary osteopontin. To be noted: dose-matched bolus versus humanized infusion as referent. Format: in vivo, Sprague-Dawley rat. An outline of the steps: as §1
For data set [4], the system named is male Sprague-Dawley rats. Kind of data set: Urinary KIM-1, kidney injury biomarker, 24-hour urine. The format is in vivo, Sprague-Dawley rat. To be noted: dose-matched bolus versus humanized infusion as referent. A digest of the protocol: as §1

Regarding `Cc1onc(-c2c(F)cccc2Cl)c1C(=O)N[C@@H]1C(=O)N2[C@@H]1SC(C)(C)[C@@H]2C(=O)O` [flucloxacillin], the “increase of urinary KIM-1 when added to vancomycin, compared to vancomycin” value in the data set with rat is reported as 58 to 140 ng/24 hours.

Turning to `CN[C@H](CC(C)C)C(=O)N[C@H]1C(=O)N[C@@H](CC(N)=O)C(=O)N[C@H]2C(=O)N[C@H]3C(=O)N[C@H](C(=O)N[C@H](C(=O)O)c4cc(O)cc(O)c4-c4cc3ccc4O)[C@H](O)c3ccc(c(Cl)c3)Oc3cc2cc(c3O[C@@H]2O[C@H](CO)[C@@H](O)[C@H](O)[C@H]2O[C@H]2C[C@](C)(N)[C@H](O)[C@H](C)O2)Oc2ccc(cc2Cl)[C@H]1O` [vancomycin], the “GFR difference, mean (95% CI)” value in the data set with male Sprague-Dawley rats [1] turned out to be 0.05 mL/min/100 g body weight. The “Urinary clusterin difference, mean (95% CI)” value in the data set with male Sprague-Dawley rats [2] (Day 1) is 1932 ng; in the data set on male Sprague-Dawley rats [2] (Day 2), -3103 ng. Also, the “Urinary OPN difference, mean (95% CI)” value with male Sprague-Dawley rats [3] (Day 1) is -1.76 ng; in the data set with male Sprague-Dawley rats [3] (Day 2), 0.52 ng. Moreover, the entries for the “KIM-1 difference, mean (95% CI)” value with male Sprague-Dawley rats [4] (Day 1) and in the data set with male Sprague-Dawley rats [4] (Day 2) were 9.80 ng and -2.27 ng, respectively.
